Sampled rows, rich in hits. Any-hit rate of the full collection: about 2.4%.
beta cell repl: inducers of MIN6 beta-cell proliferation, primary screen, ATP luminescence, uHTS; proliferation, % at 10 µM; actives 0.29% (n = 330,000); AID 2380, 2010; MIN6 cells proliferation, ATPlite luminescence, 48 h; cells starved in 0.2% serum; 100% = growth in 10% serum;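 active = compounds whose signal lies at least 3.5 SD above the mean of all wells on their plate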
SENP1 inh: human SENP1 catalytic domain inhibitors, primary screen, biochemical, FRET, uHTS. Sentrin-specific protease 1 (Homo sapiens), Q9P0U3. recombinant SENP1 catalytic domain, CyPet-SUMO1-YPet FRET cleavage. inhibition, % at 10 µM. actives 0.21% (n = 360,000);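 active = inhibition at least 30% at 10 µM, raw YFP signal under a set limit, fluorescence ratio 0.5 to 1.5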
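Compound: 10 µM single point, 0.5% DMSO; Test system: hSENP1 catalytic domain, recombinant; Timing: 50 min reaction at room temperature; Technique: FRET, CFP and YFP emission; Control set: no-enzyme wells low, DMSO-plus-enzyme wells high control.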
Myeloid diff MLP: induction of myeloid progenitor differentiation, primary screen, cell-based, flow cytometry, MLPCN library | calls only at 10 µM | ER-HoxA9 myeloid progenitors, lysozyme-GFP differentiation | actives 1% (n = 360,000) | AID 624256, 2012;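 active = normalized GFP-positive differentiation at or above the plate's own cutoff, the solvent-only control mean plus 3 SD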;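 note: cells exposed to compound for four days before flow analysis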
DAGLB inhibitor: DAGLB lipase inhibitors, primary screen, biochemical, fluorescence, HTS. Diacylglycerol lipase-beta (Homo sapiens), Q8NCG7. HEK293T DAGLB membrane lysate, EnzChek fluorogenic substrate. inhibition, % at 5.17 µM. actives 0.059% (n = 340,000); in the data active = inhibition above about 34%
Target sequence (Q8NCG7 whole entry, looked up): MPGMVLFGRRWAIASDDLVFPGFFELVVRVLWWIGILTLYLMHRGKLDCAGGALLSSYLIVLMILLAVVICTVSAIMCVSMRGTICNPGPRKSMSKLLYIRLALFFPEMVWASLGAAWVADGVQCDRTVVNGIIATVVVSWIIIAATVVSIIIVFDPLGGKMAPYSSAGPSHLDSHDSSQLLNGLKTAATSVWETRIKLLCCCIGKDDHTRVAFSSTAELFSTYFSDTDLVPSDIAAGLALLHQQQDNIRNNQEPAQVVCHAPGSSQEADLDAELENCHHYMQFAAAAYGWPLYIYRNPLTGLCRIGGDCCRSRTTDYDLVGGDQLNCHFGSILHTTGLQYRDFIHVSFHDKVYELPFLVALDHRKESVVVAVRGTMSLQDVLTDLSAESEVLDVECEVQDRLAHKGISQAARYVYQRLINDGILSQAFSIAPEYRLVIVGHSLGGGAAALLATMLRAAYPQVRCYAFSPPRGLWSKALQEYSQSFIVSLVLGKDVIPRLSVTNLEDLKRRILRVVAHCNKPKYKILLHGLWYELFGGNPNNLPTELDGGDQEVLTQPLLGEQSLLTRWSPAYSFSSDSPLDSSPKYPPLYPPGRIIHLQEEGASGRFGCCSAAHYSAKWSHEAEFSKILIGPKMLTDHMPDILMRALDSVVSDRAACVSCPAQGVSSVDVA
NRP1-CendR mod: modulators of CendR peptide binding to NRP-1, primary screen, biochemical, fluorescence polarization, uHTS; Neuropilin-1 (Homo sapiens), O14786; FAM-RPARPAR peptide binding to NRP-1; inhibition, % at 25 µM; actives 0.85% (n = 360,000);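 active = inhibition or corrected inhibition above about 18%, plus a signal ratio from 0.5 to 1.5, limit read from the data, passing the limit was not always enough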
MT1-MMP act inh: blockers of MT1-MMP proenzyme processing, primary screen, HT1080 RFP-PRO-GFP cells, GFP/RFP fluorescence; Matrix metalloproteinase-14 (Homo sapiens), P50281; GFP/RFP ratio fluorescence, overnight; percent of plate control window, DMSO zero; GFP/RFP ratio change, % at 20 µM; actives 0.061% (n = 360,000); AID 651647, 2012;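 active = GFP/RFP ratio change of at least 30% with cell ATP level not reduced by more than half and red fluorescence within 50% of control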
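Test system: HT1080 RFP-PRO-GFP cells; Benchmarks: DMSO and RFP-L50D-GFP cell wells; Timing: cells overnight before dosing, compound overnight, 37 °C, 5% CO2; Compound: one 20 µM compound dose with 1% DMSO; Read-out: GFP/RFP fluorescence ratio.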
SENP1 conf: human SENP1 catalytic domain inhibitors, confirmation, biochemical, FRET endpoint, single concentration | shares compounds with SENP1 inh | recombinant SENP1, CyPet-SUMO1-YPet FRET cleavage | inhibition, % at 10 µM | actives 34% (n = 520); in the data active = inhibition mostly above about 35%, no sharp cut-off; inactive = mostly below about 32%
SENP1 kinetic: human SENP1 catalytic domain inhibitors, confirmation, biochemical, kinetic FRET, single concentration | recombinant SENP1, CyPet-SUMO1-YPet FRET kinetic cleavage | AID 651690, 2012 | shares compounds with SENP1 inh | actives 26% (n = 520) | inhibition, % at 10 µM; in the data active = inhibition mostly above about 32%, no sharp cut-off; inactive = mostly below about 29%
Myeloid diff: inducers of myeloid progenitor differentiation, confirmation, cell-based, GFP/Mac1 flow cytometry, cherry pick 01; shares compounds with Myeloid diff MLP; ER-HoxA9 myeloid progenitors, GFP/Mac1 double-positive flow; calls only; actives 2% (n = 2,300); AID 651706, 2012;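 active = share of green or green-and-red cells above 9 and 9% in run 1 or 4 and 3% in run 2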
GFP autofluor: counter-screen for myeloid differentiation promoters: compound fluorescence | fluorescence response, % (concentration not given with the values) | shares compounds with Myeloid diff MLP | ER-HoxA9 myeloid progenitors, no estrogen, GFP autofluorescence flow cytometry; vehicle wells 0%, positive control 100% | actives 7.4% (n = 2,300);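 active = over 5% cells positive for green fluorescent reporter, or over 2% positive for both it and APC stain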
A number is an active result; n = inactive; u = inconclusive; x = no result given; + = active, no number.

SMILES	beta cell repl	SENP1 inh	Myeloid diff MLP	DAGLB inhibitor	NRP1-CendR mod	MT1-MMP act inh	SENP1 conf	SENP1 kinetic	Myeloid diff	GFP autofluor
N#C/C(=C/C1=C(N2CCOCC2)C(=C/c2cccc([N+](=O)[O-])c2)/CC1)C(=O)Nc1ccccc1F	x	73	+	n	n	n	n	n	n	46
COc1ccc(/C=N/n2c(SC)nnc(C(C)(C)C)c2=O)c(OC)c1	n	n	n	n	n	n	x	x	x	x
Cc1cccc(OCCNc2ccc([N+](=O)[O-])cn2)c1	n	n	n	n	n	n	x	x	x	x
COc1ccccc1Cc1c(-c2cccc(Cl)c2)nc2ccc(Br)cn12	x	37	+	x	n	n	n	n	n	41
COc1ccc(N=Nc2ccc(O)c3ncccc23)cc1	n	n	u	n	n	n	x	x	x	x
COc1ccc(-c2cc(=O)c3c(O)c(OC)c(O)cc3o2)cc1	n	n	n	n	n	n	x	x	x	x
Cn1cc(S(=O)(=O)NCCc2ccccc2)c(=O)n(C)c1=O	n	n	n	n	n	n	x	x	x	x
Cc1cccc(NC(=O)c2cc(NC(=O)c3ccco3)ccc2Cl)n1	n	n	n	n	n	n	x	x	n	n
CC(=O)c1ccc(-c2ccc(C(=O)N(C)c3c(N)n(Cc4ccccc4)c(=O)[nH]c3=O)o2)cc1	n	n	n	n	n	n	x	x	x	x
C[C@H]1CN([C@@H](C)CO)C(=O)c2cc(NC(=O)NC3CCCCC3)ccc2O[C@H]1CN(C)C(=O)Nc1ccc(C(F)(F)F)cc1	n	n	n	n	n	n	x	x	n	n
O=c1ccc2cc3c4c(c2o1)CCCN4CCC3	n	n	n	n	n	n	x	x	x	x
CC(=O)Oc1ccc(/C=C2/SC(=S)N(Cc3ccccc3)C2=O)cc1	n	74	+	n	n	n	n	n	n	38
COC(=O)c1ccc(NC(=O)CSCc2ccccc2)cc1	n	n	n	n	n	n	x	x	x	x
CCOC(=O)c1ccc(NCn2c(=O)oc3ccccc32)cc1	n	54	n	n	n	n	n	n	n	44
Cc1ccccc1-n1c(SCC(=O)N2CCC(C(=O)O)CC2)nnc1-c1ccncc1	n	n	n	n	n	n	x	x	x	x
CCN1/C(=C\C=C2\C(=O)N(C)C(=S)N2C)Sc2ccccc21	n	37	n	n	n	n	n	n	n	n
Cn1nccc1-c1ccc(C(=O)NCc2ccco2)c2occc12	x	n	n	x	n	n	x	x	x	x
COc1ccc(C(C)(NC(C)=O)c2nc(-c3cnc4ccccc4c3)cs2)cc1 (stereo unspecified)	x	n	n	x	n	n	x	x	x	x
N#C/C(C(N)=O)=C1/SC(Cc2ccc(F)cc2)C(=O)N1c1ccccc1 (stereo unspecified)	n	70	n	n	n	n	n	n	n	n
c1ccc(CNc2nc(-c3cccs3)nc3ccccc23)nc1	n	n	n	n	n	n	x	x	n	n
CCOC(=O)CN(C)C(=O)C1CCCN1C(=O)OC(C)(C)C (stereo unspecified)	n	n	n	n	n	n	x	x	x	x
